Reference: ChEMBL document CHEMBL1129377, “Synthesis, structure-activity relationships, and the effect of polyethylene glycol on inhibitors of phosphatidylinositol-specific phospholipase C from Bacillus cereus” (J Med Chem, 1996)
pIC50: −log10 of the molar value.

Experiments:
[1] = Inhibition of Phosphoinositide specific phospholipase C (PI-PLC) from Bacillus cereus on the internal face of the cell membrane.
Procedure, shortened: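 Single-phase aqueous assay: recombinant B. cereus PI-PLC, final 5 nM, with 0.25 mM NPIP in 100 mM HEPES, 1 mM EDTA, pH 7, 0.008% PEG-8000, 25 °C. Inhibitor kept at least tenfold below cmc and added before substrate and enzyme. Initial rates at 399 nm over 4 min. IC50 is the mean of two experiments. Ki came from varying NPIP 0.1-0.5 mM at two inhibitor levels, fitted to competitive inhibition.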

Bacillus cereus [2] = test: Compound was tested for the inhibition of Phosphoinositide specific phospholipase C (PI-PLC) in the presence of buffer at concentration of 40.0 mM; parameters: scale not given: the % may be the effect or the level left
Procedure, shortened: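 Recombinant B. cereus PI-PLC, final 5 nM, with 0.25 mM NPIP (D-enantiomer) in 100 mM HEPES, 1 mM EDTA, pH 7, no PEG-600, 25 °C. Inhibitor added a few minutes before substrate and enzyme. Activity normalized to uninhibited control; mean of at least two separate experiments.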

Bacillus cereus [3] = test: Compound was tested for the inhibition of Phosphatidylinositol-Specific Phospholipase C (PI-PLC) in the presence of PEG-600 at concentration of 40.0 mM; parameters: scale not given: the % may be the effect or the level left
Procedure, shortened: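 Recombinant B. cereus PI-PLC (E. coli periplasmic prep), final 5 nM, with 0.25 mM NPIP (D-enantiomer) in 90% crystallization precipitant solution (33% PEG-600, 0.16 M trisodium citrate-HCl pH 7.35, 46 mM HEPES pH 7), 25 °C. Inhibitor preincubated a few minutes before substrate and enzyme. p-Nitrophenolate followed at 399 nm for 4 min; activity normalized to uninhibited control.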

| pIC50 [1] | Compound | also measured |
| --- | --- | --- |
| 4.26 | CCCCCCOCC(COP(=O)(O)O)OCCCCCC (stereo not drawn) | – |
| 3.88 | O=C1C(O)C(O)C(O)C(O)C1O (stereo in doubt) | – |
| 4.37 | O=P(O)(O)OC1C(O)C(O)C(O)C(O)C1O (stereo in doubt; form 1) [listing 1 of 2 here] | – |
| 4.74 | CCCCCCOCC(CCP(=O)(O)OC1C(O)C(O)C(O)C(O)C1O)OCCCCCC (stereo not drawn) | Activity (Bacillus cereus [2]): 25%; Activity (Bacillus cereus [3]; 0.25 mM, in the assay text read “0.25 mM” for “40.0 mM”): 100% |
| – | O=P(O)(O)OC1C(O)C(O)C(O)C(O)C1O (stereo in doubt; form 1) [listing 2 of 2 here] | Activity (Bacillus cereus [2]): 69%; Activity (Bacillus cereus [3]; 16.0 mM, in the assay text read “16.0 mM” for “40.0 mM”): 56% |
| 4.35 | CCCCCCOCC(CC(F)(F)P(=O)(O)O)OCCCCCC (stereo not drawn) | – |
| 0.39 | O[C@H]1[C@H](O)[C@@H](O)[C@H](O)[C@@H](O)[C@@H]1O [SCYLLITOL] | – |
| 3.73 | CCCCCC(=O)OCC(COP(=O)(O)O)OC(=O)CCCCC (stereo not drawn) | – |
| 3.63 | CCCCCOCC(COP(=O)(O)OC)OCCCCC (stereo not drawn) | – |
| 5.52 | O=C1C(O)C(O)C(O)C(O)C1O (racemic) | – |
| < 1.30 | O[C@@H]1[C@H](O)[C@@H](O)[C@@H](O)[C@@]2(CO2)[C@@H]1O | – |
| 4.64 | CCCCCCOCC(CCP(=O)(O)OC)OCCCCCC (stereo not drawn) | – |
| 4.28 | CCCCCCOCC(COP(=O)(O)OC)OCCCCCC (stereo not drawn) | – |
| 0.87 | O=P1(O)OC2C(O)C(O)C(O)C(O)C2O1 (stereo not drawn) | – |
| 4.25 | O=P(O)(O)OC1C(O)C(O)C(O)C(O)C1O (stereo in doubt; form 2) | – |
| 4.47 | CCCCCCOCC(CC(F)(F)P(=O)(O)OC1C(O)C(O)C(O)C(O)C1O)OCCCCCC (stereo not drawn) | – |
| 3.93 | CCCCCC(=O)OCC(COP(=O)(O)OC)OC(=O)CCCCC (stereo not drawn) | – |
| 2.00 | O[C@H]1[C@H](O)[C@@H](O)[C@H](O)[C@@H](O)[C@H]1O [INOSITOL] | Activity (Bacillus cereus [2]): 18%; Activity (Bacillus cereus [3]; 40.0 mM): 22% |
| 2.70 | O[C@H]1[C@@H](O)[C@@H](O)[C@@H](O)[C@@H](O)[C@@H]1O | – |
| 4.22 | CCCCCCOCC(CCP(=O)(O)O)OCCCCCC (stereo not drawn) | – |
| 4.92 | CCCCCCCCOCC(COP(=O)(O)OC)OCCCCCCCC (stereo not drawn) | Activity (Bacillus cereus [2]): 14%; Activity (Bacillus cereus [3]; 0.17 mM, in the assay text read “0.17 mM” for “40.0 mM”): 102% |
